Measured values from ChEMBL document CHEMBL1126092, “Design, synthesis, and biological evaluation of novel 4-substituted 1-methyl-1,2,3,6-tetrahydropyridine analogs of MPTP” (J Med Chem, 1992).

Legend:
[1] = substrate: CN1CC=C(Sc2ccccc2)CC1; test: (§1) Tested against Monoamine oxidase B enzyme from bovine liver mitochondria
How it was run: (§2)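 Bovine liver mitochondrial MAO-B, 0.05 unit/mL (unit = 1 μmol benzylamine→benzaldehyde per min; equivalent to 3.7 nmol protein), incubated at 37 °C in 0.1 M sodium phosphate pH 7.4. Reaction started by substrate addition, final 0.1–3.0 mM. Product formation monitored spectrophotometrically, initial rates taken 30–180 s after enzyme addition. Apparent Vmax and KM from double reciprocal plot.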

[2] = substrate: CN1CC=C(Cc2ccccc2)CC1; test: as §1; how it was run: as §2
[3] = substrate: CN1CC=C(OC(=O)N(C)C)CC1; test: as §1; how it was run: as §2
[4] = substrate: CN1CC=C(Oc2ccccc2)CC1; test: as §1; how it was run: as §2
[5] = substrate: CN1CC=C(OC(=O)N(C)c2ccccc2)CC1; test: as §1; how it was run: as §2

B1: Amine oxidase [flavin-containing] B (Bos taurus) (protein)
chain: MSSKCDVVVVGGGISGMAAAKLLHDSGLNVIVLEARDRVGGRTYTLRNQKVKYVDLGGSYVGPTQNHILRLSKELGLETYKVNEVERLIHHTKGKSYPFRGSFPSVWNPITYLDHNNLWRTMDDMGREIPSDAPWKAPLAEQWDLMTMKELLDKICWTESSKQLAILFVNLCVTAEIHEVSALWFLWYVKQCGGTTRIFSTSNGGQERKFVGGSGQVSERIMDLLGDRVKLERPVIHIDQTGENVLVETLNHELYEAKYVISAVPPVLGMKIHFNPPLPMMRNQLITRVPLGSVIKSIVYYKEPFWRNMDYCGSMIIEGEEAPVAYALDDTKPDGSYPAIIGFILAHKARKLARLTKEERLKKLCDLYAKVLGSQEALHPVHYEEKNWCEEQYSGGCYTSYFPPGIMTQYGRVLRQPVGRIYFAGTETATHWSGYMEGAVEAGERAAREILHAMGKIPEDEIWLPEPESVDVPAKPITTTFLQRHLPSVPGLLKLIGLTTIFSATALGFLAHKRGLLVRI
B1 showed a Km [1] of 80 µM, a Vmax [1] of 0.274 µM/min and a Km [2] of 83 µM. For the same protein, the Vmax [2] was 0.222 µM/min, the Km [3] was 7100 µM and the Vmax [3] was 0.401 µM/min. The Km [4] was 234 µM, the Vmax [4] was 0.161 µM/min and the Km [5] was 3850 µM. The Vmax [5] was 0.255 µM/min.
